Reference: ChEMBL document CHEMBL1133726, “Structure-activity relationships in platelet-activating factor (PAF). 10. From PAF antagonism to inhibition of HIV-1 replication” (J Med Chem, 2000)

Columns and labels:
Oryctolagus cuniculus = species on record: Oryctolagus cuniculus; experiment: Inhibition of PAF-induced platelet aggregation was determined using platelet rich plasma (PRP) of New Zealand rabbits.; assay type: functional
Outline: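 Rabbit platelet-rich plasma was incubated and stirred with antagonist for 2 min, then challenged with 2.5 nM PAF. Antagonist solutions in EtOH spanned 10^-2 to 10^-7 M. Aggregation was followed by continuous light-transmission recording and compared with PAF alone. IC50 came from dose-response curves (5-6 determinations).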

[1] = system: Human immunodeficiency virus 1; experiment: Cytotoxic concentration against monocyte-derived macrophage infected by the HIV-1/Ba-L strain using neutral red staining assay.; assay type: functional
Outline: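 Compound-exposed MDM, with drug renewed twice weekly, were checked microscopically during culture. At the end of culture they were stained with neutral red, and CC50 was calculated from the optical density values. The assay was repeated with cells from a second blood donor.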

[2] = system: Human immunodeficiency virus 1; experiment: Percent inhibition at 100 uM dose of HIV-1 replication using monocyte-derived macrophages infected by the HIV-1/Ba-L strain.; assay type: functional
Outline: (§1)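 Human monocytes were elutriated from seronegative donor PBMC and differentiated 7 days into MDM in RPMI 1640 with 10% heat-inactivated FCS. 1 million MDM were pretreated 1 h with compound and infected with 10 000 TCID50 (0.01 moi) HIV-1/Ba-L, then washed at 24 h. Medium and drug were renewed twice weekly. Read-out was supernatant RT activity, with a second donor repeat; mean ± SD.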

[3] = system: Human immunodeficiency virus 1; experiment: Antiviral activity towards inhibition of HIV-1 replication using monocyte-derived macrophage infected by the HIV-1/Ba-L strain.; assay type: functional, organism-based; outline: as §1
[4] = system: Human immunodeficiency virus 1; experiment: Antiviral activity towards inhibition of replication of HIV-1-DAS infected monocyte-derived macrophage; assay type: functional, organism-based
[5] = system: Human immunodeficiency virus 1; experiment: Percent inhibition at 10 uM dose of HIV-1 replication using monocyte-derived macrophage infected by the HIV-1/Ba-L strain.; assay type: functional; outline: as §1

Compound | IC50 (Oryctolagus cuniculus) [µM] | IC50 [3] [µM] | IC50 [4] [µM] | CC50 [1] [µM] | inhibition at 100 µM [2] [%] | inhibition at 10 µM [5] [%]
CCCN(CCC)C(=O)OCC1CN(C(=O)c2cc(OC)c(OC)c(OC)c2)CCN1C(=O)c1cc(OC)c(OC)c(OC)c1 (stereo not given) | 0.37 | – | – | > 100 | 66 | –
COc1cc(C(=O)N2CCN(C(=O)c3cc(OC)c(OC)c(OC)c3)C(COC(=O)N3CCCC3)C2)cc(OC)c1OC (stereo not given) | 10 | > 100 | – | > 100 | – | –
CCC1CN(C(=O)c2cc(OC)c(OC)c(OC)c2)CCN1C(=O)c1cc(OC)c(OC)c(OC)c1 (stereo not given) | 0.46 | 230 | – | > 100 | – | –
NC(=O)c1ccn2c1CS[C@@H]2c1cccnc1 [DACOPAFANT] | – | – | 50 | – | – | –
CCCCCCCCCCC1CN(C(=O)c2cc(OC)c(OC)c(OC)c2)CCN1C(=O)c1cc(OC)c(OC)c(OC)c1 (stereo not given) | 0.24 | – | – | > 50 | – | 40
NC(=O)c1ccn2c1CS[C@@H]2c1cccnc1 (racemic) [DACOPAFANT] | 16 | – | – | – | – | –
COc1cc(C(=O)N2CCN(C(=O)c3cc(OC)c(OC)c(OC)c3)C(COC(=O)NC(C)(C)C)C2)cc(OC)c1OC (stereo not given) | 0.13 | – | – | > 100 | 52 | –
CCN(CC)C(=O)OCC1CN(C(=O)c2cc(OC)c(OC)c(OC)c2)CCN1C(=O)c1cc(OC)c(OC)c(OC)c1 (stereo not given) [PMS-601] | 8 | 11 | – | > 1000 | 95 | –
COc1cc(C(=O)N2CCN(C(=O)c3cc(OC)c(OC)c(OC)c3)C(COC(=O)C(C)(C)C)C2)cc(OC)c1OC (stereo not given) | 0.1 | – | – | > 100 | 25 | –

Further lines, with some results ahead:

IC50 (Oryctolagus cuniculus) [µM] | IC50 [3] [µM] | IC50 [4] [µM] | Compound | CC50 [1] [µM] | inhibition at 100 µM [2] [%] | inhibition at 10 µM [5] [%]
1.78 | > 100 | – | COc1cc(C(=O)N2CCN(C(=O)c3cc(OC)c(OC)c(OC)c3)CC2)cc(OC)c1OC | > 100 | – | –
0.56 | 66 | – | COc1cc(C(=O)N2CCN(C(=O)c3cc(OC)c(OC)c(OC)c3)C(C)C2)cc(OC)c1OC (stereo not given) | > 100 | – | –
1.27 | > 100 | – | COc1cc(C(=O)N2CCN(C(=O)c3cc(OC)c(OC)c(OC)c3)C(CO)C2)cc(OC)c1OC (stereo not given) | > 100 | – | –
0.28 | – | – | COc1cc(C(=O)N2CCN(C(=O)c3cc(OC)c(OC)c(OC)c3)C(COC(=O)NC(C)CC(C)C)C2)cc(OC)c1OC (stereo not given) | > 100 | -2 | –
1 | – | – | COc1cc(C(=O)N2CCN(C(=O)c3cc(OC)c(OC)c(OC)c3)C(COC(=O)NCC(C)(C)C)C2)cc(OC)c1OC (stereo not given) | > 100 | 74 | –
0.08 | 95 | – | COc1cc(C(=O)N2CCN(C(=O)c3cc(OC)c(OC)c(OC)c3)C(COC(=O)N3CCCCC3)C2)cc(OC)c1OC (stereo not given) | > 100 | – | –
> 100 | > 100 | – | COc1cc(C(=O)N2CCN(C(=O)c3cc(OC)c(OC)c(OC)c3)C(CNC(=O)C(C)(C)C)C2)cc(OC)c1OC (stereo not given) | > 100 | – | –
